What is called AUC(0-inf) is total exposure, with the tail of the curve extrapolated. A high value points to more exposure. One may read the half-life as the time in which the quantity being followed falls by half. Read a high half-life as slow loss. Broadly, the EC50 is the concentration giving half of the maximal effect. In general, bioavailability refers to the share of a dose that reaches the circulation, judged against a reference dose that is usually intravenous. A high value points to much systemic uptake.

Activity calls are given as the source filed them. The rule behind the calls is not given here.

Data set [1] has as its target T1, Metabotropic glutamate receptor 4 (Homo sapiens, UniProt Q14833). In words: Positive allosteric modulation of recombinant human mGlu4 receptor expressed in HEK293 cells co-expressing chimeric Gi/Gq protein assessed as fold shift in glutamate-induced calcium flux at 3 uM preincubated for 10 mins followed by glutamate addition measured for 3 mins by Fluo4-AM dye based fluorescence assay. Format: functional, cell-based. In a few lines: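 HEK-293 cells transiently co-transfected by electroporation with human mGluR4 and chimeric Gi/Gq (GqTOP) were cultured 24 h, FCS-starved 3 h, then loaded 1 h 30 min with 1 μM Fluo4-AM in HBSS/20 mM HEPES buffer containing probenecid and 0.1% BSA. Compound was added for 10 min, then glutamate (10 or 20 concentrations over 4.5 logs), read 3 min (ex 485/em 525 nm). The fold change in glutamate potency with vs without compound gives the shift.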
In general terms: A change in cytosolic calcium serves as a functional read-out for many receptors and channels.

The target of data set [2] is D(1A) dopamine receptor (Homo sapiens) (UniProt P21728). Kind of data set: Positive allosteric modulation of D1 receptor (unknown origin) at 10 uM.
The subject of another data set is Rattus norvegicus. Kind of data set: Protection against 6-OHDA induced parkinsonian motor deficit in Sprague-Dawley rat assessed as increase in slow activity at 30 mg/kg, ip after 30 to 120 mins post administration. Format: functional, organism-based. In short, it runs like this:
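Adult male Sprague−Dawley rats with bilateral 6-OHDA striatal lesions given compound 30 mg/kg ip or vehicle at T0; spontaneous locomotor activity (active time, slow activity, rearing) counted in 5-min bins versus pre-surgery vehicle; n = 10.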

Data set [3] addresses Mitogen-activated protein kinase kinase kinase 7 (Homo sapiens) (UniProt O43318). Kind of data set: Inhibition of TAK1 (unknown origin) at 10 uM.
Data set [4] concerns the target Tyrosine-protein kinase JAK3 (Homo sapiens) (UniProt P52333). In words: Inhibition of JAK3 (unknown origin) at 10 uM.
For another data set, the system named is Mus musculus. Kind of data set: Anti-parkinson's activity in ip dosed C57BL/6 mouse assessed as reversal of haloperidol-induced catalepsy after 40 mins. Format: functional, organism-based.
For data set [5], the target named is Metabotropic glutamate receptor 1 (Homo sapiens) (UniProt Q13255). Kind of data set: Activity at human mGlu1 receptor expressed in HEK293 cells co-expressing Gi/Gq assessed as effect on EC20/EC80 glutamate-induced intracellular calcium level up to 10 uM preincubated for 10 mins followed by glutamate addition measured for 3 mins by Fluo4-AM dye based fluorescence assay. Format: functional, cell-based. In a few lines: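 HEK-293 cells were electroporated with the human mGluR plus a promiscuous or chimeric G protein and cultured 24 h, then serum-starved 3 h. Cells were loaded 1.5 h with 1 μM Fluo4-AM in HBSS/HEPES buffer with probenecid and 0.1% BSA. Compound was added for 10 min, then glutamate at EC20 (PAM) or EC80 (NAM), and fluorescence (ex 485/em 525) was read for 3 min.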

The nature of data set [6]: AUC (0 to infinity) in Sprague-Dawley rat plasma at 10 mg/kg, po administered as single dose by LC-MS/MS analysis. Format: ADME, organism-based. Set-up: dose 10 mg/kg, time infinity, route oral. In a few lines:
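Rats given a single oral dose of 10 mg/kg. The first plasma sample was taken at 15 min, and sampling continued to 24 h postdose. Brain was sampled at 30 min. Values are the mean (±SEM) of 3 rats.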

The nature of data set [7]: Ratio of fraction unbound in Sprague-Dawley rat brain at 30 mg/kg, ip after 30 mins to EC50 for rat mGlu4 receptor expressed in HEK293 cells.
For data set [8], the system named is Brain. In words: Fraction unbound in Sprague-Dawley rat brain at 30 mg/kg, ip after 30 mins. Format: ADME, organism-based. Particulars: in vivo, 0.5 h.
Data set [9] is described as follows: Half life in Sprague-Dawley rat plasma at 10 mg/kg, ip administered as single dose by LC-MS/MS analysis. Format: ADME, organism-based. In a few lines:
(§1)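 Single dose ip (10 or 30 mg/kg, rat) or oral (10 mg/kg, rat or mouse); plasma Cmax, Tmax, half-life, AUC0−inf derived; brain concentration and brain/plasma ratio at 30 min postdose. Mean of 3 rats or 2 mice.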

Data set [10] deals with T1, Metabotropic glutamate receptor 4. Kind of data set: Positive allosteric modulation of recombinant human mGlu4 receptor expressed in HEK293 cells co-expressing chimeric G protein assessed as increase in EC20 glutamate-induced […]. Format: functional, cell-based. A general note: Changes in cAMP serve as a functional read-out for many G protein-coupled receptors.

For data set [11], the system named is Brain. Kind of data set: Fraction unbound in Sprague-Dawley rat brain at 30 mg/kg, ip after 60 mins. Format: ADME, organism-based. Conditions: in vivo, 1 h.
Data set [12] can be described thus: Oral bioavailability in Sprague-Dawley rat plasma at 10 mg/kg administered as single dose by LC-MS/MS analysis. Format: ADME, organism-based.
Data set [13] in a line: Ratio of drug uptake in Sprague-Dawley rat brain at 30 mg/kg, ip to EC50 for rat mGlu4 receptor expressed in HEK293 cells. In a few lines: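 Rats received a single ip or oral dose. Brain concentration was measured 30 min postdose, mean of 3 rats, and divided by the EC50 measured in cell lines overexpressing rat mGluR4.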
Data set [14] can be described thus: Ratio of drug level in Sprague-Dawley rat brain to plasma at 10 mg/kg, ip after 30 mins post dose administered as single dose by LC-MS/MS analysis. Particulars: read-out: BPR. Format: ADME, organism-based. In a few lines:
as §1

Data set [15] is described as follows: Half life in Sprague-Dawley rat plasma at 10 mg/kg, po administered as single dose by LC-MS/MS analysis. Format: ADME, organism-based. In short, it runs like this: as §1
The nature of data set [16]: Plasma concentration in Sprague-Dawley rat at 30 mg/kg, ip after 30 mins. Format: ADME, organism-based. In short, it runs like this: (§2)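 Rats dosed 30 mg/kg ip; plasma sampled over time, brain measured at 30 and 60 min; brain/plasma ratio averaged over 30 and 60 min.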
Data set [17] is described as follows: Ratio of drug uptake in Sprague-Dawley rat brain to plasma at 30 mg/kg, ip after 30 to 60 mins. Format: ADME, organism-based. Particulars: read-out: BPR. In a few lines:
as §2

Data set [18] is described as follows: Ratio of fraction unbound in Sprague-Dawley rat brain at 30 mg/kg, ip after 60 mins to EC50 for rat mGlu4 receptor expressed in HEK293 cells.
Data set [19] is described as follows: AUC (0 to infinity) in Sprague-Dawley rat at 1 mg/kg, iv administered as single dose by LC-MS/MS analysis. Format: ADME, organism-based. On the set-up: dose 1 mg/kg, route intravenous, time infinity. Particulars: in vivo.
Data set [20] is described as follows: Drug uptake in Sprague-Dawley rat brain at 30 mg/kg, ip after 60 mins. Format: ADME, organism-based. Conditions: read-out: Drug uptake.
For data set [21], the target named is Amine oxidase [flavin-containing] A (Homo sapiens, UniProt P21397). Kind of data set: Activity at MAO-A (unknown origin) up to 10 uM. Format: ADME.
Data set [22] can be described thus: Half life in Sprague-Dawley rat plasma at 30 mg/kg, ip administered as single dose by LC-MS/MS analysis. Format: ADME, organism-based. In a few lines: as §1
The nature of data set [23]: Drug uptake in Sprague-Dawley rat brain at 10 mg/kg, ip after 30 mins post dose administered as single dose by LC-MS/MS analysis. Format: ADME, organism-based. Particulars: read-out: Drug uptake. In short, it runs like this:
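Rats dosed ip at 10 or 30 mg/kg. Plasma Cmax, Tmax, half-life and AUC0–inf were determined. Brain concentration was measured 30 min postdose, and brain/plasma ratio was taken at 30 min. Values are the mean (±SEM) of 3 rats.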

A short description of data set [24]: Half life in Sprague-Dawley rat at 1 mg/kg, iv administered as single dose by LC-MS/MS analysis. Format: ADME, organism-based. Particulars: in vivo. In short, it runs like this:
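Single iv dose, 1 mg/kg in rat or 2 mg/kg in mouse; plasma PK parameters derived; brain/plasma ratio taken at 1 h postdose (rat) or 30 min postdose (mouse). Mean of 3 rats; 2 mice for mouse Cmax and brain/plasma.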

Data set [25] deals with Amine oxidase [flavin-containing] B (Homo sapiens, UniProt P27338). In words: Activity at MAO-B (unknown origin) up to 10 uM. Format: ADME.
Chain of Amine oxidase [flavin-containing] B (P27338 whole entry): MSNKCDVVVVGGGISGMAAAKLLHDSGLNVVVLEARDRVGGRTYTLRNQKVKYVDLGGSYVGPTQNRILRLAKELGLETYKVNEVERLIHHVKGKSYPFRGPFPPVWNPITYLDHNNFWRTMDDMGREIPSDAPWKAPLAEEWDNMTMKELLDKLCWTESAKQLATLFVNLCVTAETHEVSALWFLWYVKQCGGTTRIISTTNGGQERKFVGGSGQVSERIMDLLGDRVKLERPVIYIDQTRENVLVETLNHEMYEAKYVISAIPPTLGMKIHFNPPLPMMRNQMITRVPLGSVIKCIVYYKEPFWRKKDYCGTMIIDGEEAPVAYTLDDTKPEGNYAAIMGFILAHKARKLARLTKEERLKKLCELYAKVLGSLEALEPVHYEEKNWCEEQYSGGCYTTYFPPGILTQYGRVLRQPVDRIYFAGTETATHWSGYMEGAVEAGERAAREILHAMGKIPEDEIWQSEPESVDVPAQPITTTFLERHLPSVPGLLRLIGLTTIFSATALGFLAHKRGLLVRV

T1 sequence (Q14833 whole entry): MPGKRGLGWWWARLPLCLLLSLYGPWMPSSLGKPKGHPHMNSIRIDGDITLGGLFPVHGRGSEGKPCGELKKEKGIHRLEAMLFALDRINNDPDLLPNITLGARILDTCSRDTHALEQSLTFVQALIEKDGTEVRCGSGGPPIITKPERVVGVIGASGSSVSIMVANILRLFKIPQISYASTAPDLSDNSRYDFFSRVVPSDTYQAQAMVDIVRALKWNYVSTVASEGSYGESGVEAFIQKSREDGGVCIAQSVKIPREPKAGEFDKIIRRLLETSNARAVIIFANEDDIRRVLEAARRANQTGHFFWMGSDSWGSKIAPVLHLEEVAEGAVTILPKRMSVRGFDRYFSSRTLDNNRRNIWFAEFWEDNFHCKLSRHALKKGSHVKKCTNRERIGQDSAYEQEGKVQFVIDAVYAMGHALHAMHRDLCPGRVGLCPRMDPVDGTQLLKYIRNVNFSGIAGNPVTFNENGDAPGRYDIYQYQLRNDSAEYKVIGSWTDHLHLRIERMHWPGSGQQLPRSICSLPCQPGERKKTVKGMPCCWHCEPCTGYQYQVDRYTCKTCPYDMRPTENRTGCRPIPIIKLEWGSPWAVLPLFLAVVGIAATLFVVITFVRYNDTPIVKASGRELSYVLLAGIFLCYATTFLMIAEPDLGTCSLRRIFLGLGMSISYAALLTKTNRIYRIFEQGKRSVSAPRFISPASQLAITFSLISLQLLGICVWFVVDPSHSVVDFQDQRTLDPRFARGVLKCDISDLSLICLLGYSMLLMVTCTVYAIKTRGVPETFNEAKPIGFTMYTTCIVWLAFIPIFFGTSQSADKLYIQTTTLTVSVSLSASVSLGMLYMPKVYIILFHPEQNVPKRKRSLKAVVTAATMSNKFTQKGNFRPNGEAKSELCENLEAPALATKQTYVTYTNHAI
Chain of Mitogen-activated protein kinase kinase kinase 7 (Homo sapiens) (O43318 whole entry): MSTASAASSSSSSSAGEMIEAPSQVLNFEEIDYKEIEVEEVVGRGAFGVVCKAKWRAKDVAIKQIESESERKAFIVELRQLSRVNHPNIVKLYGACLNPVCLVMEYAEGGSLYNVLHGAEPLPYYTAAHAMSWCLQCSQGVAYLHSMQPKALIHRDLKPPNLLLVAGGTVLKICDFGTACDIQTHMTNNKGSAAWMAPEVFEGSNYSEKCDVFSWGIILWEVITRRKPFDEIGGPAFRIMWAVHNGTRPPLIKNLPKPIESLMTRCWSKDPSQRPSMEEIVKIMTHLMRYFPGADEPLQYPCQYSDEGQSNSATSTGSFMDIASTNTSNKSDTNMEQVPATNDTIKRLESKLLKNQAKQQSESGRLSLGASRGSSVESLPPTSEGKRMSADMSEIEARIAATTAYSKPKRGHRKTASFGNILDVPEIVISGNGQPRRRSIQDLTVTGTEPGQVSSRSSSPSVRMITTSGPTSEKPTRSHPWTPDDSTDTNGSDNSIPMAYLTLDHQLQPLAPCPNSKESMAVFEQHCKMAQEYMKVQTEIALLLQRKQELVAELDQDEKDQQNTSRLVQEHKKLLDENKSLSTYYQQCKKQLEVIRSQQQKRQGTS
Chain of Tyrosine-protein kinase JAK3 (Homo sapiens) (P52333 whole entry): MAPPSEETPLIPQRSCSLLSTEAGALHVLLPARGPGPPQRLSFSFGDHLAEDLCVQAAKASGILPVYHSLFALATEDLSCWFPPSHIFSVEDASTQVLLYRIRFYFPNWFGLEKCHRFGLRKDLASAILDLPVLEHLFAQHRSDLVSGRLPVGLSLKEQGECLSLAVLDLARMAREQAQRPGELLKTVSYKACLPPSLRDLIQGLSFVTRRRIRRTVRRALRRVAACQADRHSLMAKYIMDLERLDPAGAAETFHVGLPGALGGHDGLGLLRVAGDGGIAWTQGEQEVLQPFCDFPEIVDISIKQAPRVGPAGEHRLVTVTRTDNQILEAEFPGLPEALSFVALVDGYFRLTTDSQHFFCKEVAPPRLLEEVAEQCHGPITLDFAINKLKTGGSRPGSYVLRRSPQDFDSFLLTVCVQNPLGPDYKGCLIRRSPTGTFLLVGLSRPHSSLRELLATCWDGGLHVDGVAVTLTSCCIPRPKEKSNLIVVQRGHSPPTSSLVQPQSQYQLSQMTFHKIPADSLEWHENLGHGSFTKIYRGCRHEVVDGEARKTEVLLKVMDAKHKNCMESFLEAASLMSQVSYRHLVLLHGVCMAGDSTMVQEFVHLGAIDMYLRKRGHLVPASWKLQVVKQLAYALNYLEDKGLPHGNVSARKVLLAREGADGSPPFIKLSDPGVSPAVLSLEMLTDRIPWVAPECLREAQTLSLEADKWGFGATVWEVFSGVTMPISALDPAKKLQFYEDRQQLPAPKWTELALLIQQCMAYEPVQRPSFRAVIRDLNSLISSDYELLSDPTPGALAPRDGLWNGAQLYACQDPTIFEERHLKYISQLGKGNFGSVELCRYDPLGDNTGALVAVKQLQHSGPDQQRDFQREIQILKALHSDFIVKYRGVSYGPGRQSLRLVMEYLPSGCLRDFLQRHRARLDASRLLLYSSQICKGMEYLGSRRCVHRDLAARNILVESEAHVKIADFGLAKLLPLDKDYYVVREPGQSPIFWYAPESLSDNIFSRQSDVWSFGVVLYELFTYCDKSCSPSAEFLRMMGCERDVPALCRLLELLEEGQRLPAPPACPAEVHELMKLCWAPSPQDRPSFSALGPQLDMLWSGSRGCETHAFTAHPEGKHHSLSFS
Chain of D(1A) dopamine receptor (Homo sapiens) (P21728 whole entry): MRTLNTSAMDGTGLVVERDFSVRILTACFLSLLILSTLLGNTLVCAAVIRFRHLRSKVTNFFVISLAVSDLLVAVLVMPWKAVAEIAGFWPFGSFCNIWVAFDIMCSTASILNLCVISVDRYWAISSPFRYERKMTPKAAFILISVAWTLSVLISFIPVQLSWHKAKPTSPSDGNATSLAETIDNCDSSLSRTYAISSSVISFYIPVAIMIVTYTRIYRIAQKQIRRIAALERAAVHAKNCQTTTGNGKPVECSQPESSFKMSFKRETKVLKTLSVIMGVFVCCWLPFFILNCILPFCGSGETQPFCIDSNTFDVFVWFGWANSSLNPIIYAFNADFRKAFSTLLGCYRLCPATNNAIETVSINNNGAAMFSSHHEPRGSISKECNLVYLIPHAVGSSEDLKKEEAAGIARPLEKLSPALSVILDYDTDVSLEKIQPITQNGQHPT
Chain of Amine oxidase [flavin-containing] A (P21397 whole entry): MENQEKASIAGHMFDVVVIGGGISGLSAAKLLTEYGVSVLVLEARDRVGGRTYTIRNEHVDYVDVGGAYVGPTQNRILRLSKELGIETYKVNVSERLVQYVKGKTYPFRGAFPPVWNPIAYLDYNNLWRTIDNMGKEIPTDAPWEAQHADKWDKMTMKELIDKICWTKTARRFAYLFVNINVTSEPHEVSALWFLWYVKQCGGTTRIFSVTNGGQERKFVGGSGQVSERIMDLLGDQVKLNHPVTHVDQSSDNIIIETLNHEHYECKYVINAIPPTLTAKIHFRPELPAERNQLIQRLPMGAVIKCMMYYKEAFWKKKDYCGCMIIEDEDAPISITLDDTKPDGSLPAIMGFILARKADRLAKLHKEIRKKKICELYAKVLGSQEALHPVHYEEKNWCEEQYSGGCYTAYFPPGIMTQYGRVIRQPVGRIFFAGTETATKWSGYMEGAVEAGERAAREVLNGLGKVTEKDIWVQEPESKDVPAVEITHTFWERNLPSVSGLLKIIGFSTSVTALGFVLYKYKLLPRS

As for `O/N=c1\cc(-c2cc3cccn3cn2)oc2ccc(OCCN3CCOCC3)cc12` [listing 1 of 2 here], the fold change (FC) in [1] was found to be 10. The outcome in [2] and in data set [5] was inactive. The outcome in the data set on Rattus norvegicus was Active. In addition, the inhibition entry in data set [3] and in data set [4] was “inactive” in each case. The Activity result in the data set on Mus musculus was “Dose-dependent effect”.
In the case of `O/N=c1\cc(-c2cc3cccn3cn2)oc2ccc(OCCN3CCOCC3)cc12` [listing 2 of 2 here], the results for the AUC(0-inf) in [6] and in [19] were 903 ng·h/mL and 166 ng·h/mL, respectively. Further, the Ratio was 14.5 in data set [7], 14.5 in data set [13] and 7.6 in data set [18]. Besides, the entries for the “Drug uptake(free)” value with Brain [8] and in the data set with Brain [11] were 173 ng/g and 91 ng/g, respectively. Further, the half-life in [9] is 4 h; in [15] it was 7.3 h; in data set [22] it was 4.5 h; in [24], 0.733 h. In addition, the EC50 in data set [10] turned out to be 70 nM. In data set [12], this compound returned a bioavailability of 54%. Also, the Kp at 0.5 h in [14] turned out to be 3.1. In addition, the concentration at 0.5 h was found to be 7400 ng/mL in data set [16] and 5650 ng/g in data set [23]. Further, the Kp in data set [17] came to 3.25. For the same compound, in data set [20], the concentration at 1 h amounted to 12000 ng/g. Besides, the Activity result in data set [21] and in data set [25] was “Not Active” in each case.

The values above are taken from ChEMBL document CHEMBL4017520, “Discovery, Structure-Activity Relationship, and Antiparkinsonian Effect of a Potent and Brain-Penetrant Chemical Series of Positive Allosteric Modulators of Metabotropic Glutamate Receptor 4” (J Med Chem, 2017).
